Active and inactive are the calls of the source. No cut-off for these calls is given here.
What was measured:
HD-MB03 [1] = experiment: Sensitization of chemotherapy induced cytotoxicity against human HD-MB03 cells assessed as inhibition of cell growth at 5 uM incubated for 72 hrs in presence of 0.25 unit of vincristine, etoposide, cisplatin, cyclophosphamide by resazurin dye based analysis (reference value: 73.44 +/- 0.92%); assay type: functional
HD-MB03 [2] = experiment: Sensitization of chemotherapy induced cytotoxicity against human HD-MB03 cells assessed as inhibition of cell growth at 1.25 uM incubated for 72 hrs in presence of 2 unit of vincristine, etoposide, cisplatin, cyclophosphamide by resazurin dye based analysis (reference value: 97.7 +/- 1.3%); assay type: functional
HD-MB03 [3] = experiment: Sensitization of chemotherapy induced cytotoxicity against human HD-MB03 cells assessed as inhibition of cell growth at 20 uM incubated for 72 hrs in presence of 0.25 unit of vincristine, etoposide, cisplatin, cyclophosphamide by resazurin dye based analysis (reference value: 73.44 +/- 0.92%); assay type: functional
[4] = target: T1, BAG family molecular chaperone regulator 3 (Homo sapiens, UniProt O95817); experiment: Binding affinity to CM4 sensorchip immobilized glycosylated C-terminal His tagged human BAG3 transfected in HEK293T cells assessed as dissociation constant by SPR analysis
Outline: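 SPR single-cycle kinetics on CM4-immobilized HEK-293T-expressed BAG3-His. Increasing compound concentrations in PBS with 5% DMSO and 0.05% P20 were injected at 30 µL/min without regeneration between injections, with blank subtraction. Kd from steady-state analysis, reported as mean ± SEM and compared by Student t-test.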

HD-MB03 [5] = experiment: Induction of apoptosis in human HD-MB03 cells at 20 uM by Annexin V-FITC/PI staining based cytofluorimetric analysis; assay type: functional, cell-based; conditions: time 48-72 hrs, TDE = time-dependent effect
Outline: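 HD-MB03 cells treated with 20 µM, then stained with annexin V-FITC and PI and analysed by flow cytometry. Mean ± SEM of three independent experiments; 2-way ANOVA with Tukey correction.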

HD-MB03 [6] = experiment: Sensitization of chemotherapy induced cytotoxicity against human HD-MB03 cells assessed as inhibition of cell growth at 1.25 uM incubated for 72 hrs in presence of 0.5 unit of vincristine, etoposide, cisplatin, cyclophosphamide by resazurin dye based analysis (reference value: 83.74+/- 0.54%); assay type: functional
HD-MB03 [7] = experiment: Induction of autophagy in human HD-MB03 cells assessed as increase in LC3 green fluorescence at 20 uM incubated for 24 hrs in presence of chloroquine by immunofluorescence analysis; assay type: functional, cell-based
Outline: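 HD-MB03 cells transfected with a fluorescent LC3 plasmid, then treated 24 h later with 20 µM, alone or with chloroquine, for 24 h. Live cells stained 30 min with 50 nM LysoTracker Red and 10 µM Hoechst, then imaged by confocal microscopy. Fluorescence per field was expressed relative to DMSO control set to 1. Mean ± SD of three experiments; 2-way ANOVA.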

HD-MB03 [8] = experiment: Sensitization of chemotherapy induced cytotoxicity against human HD-MB03 cells assessed as inhibition of cell growth at 5 uM incubated for 72 hrs in presence of 1 unit of vincristine, etoposide, cisplatin, cyclophosphamide by resazurin dye based analysis (reference value: 91.53 +/- 1.15%); assay type: functional
HD-MB03 [9] = experiment: Sensitization of chemotherapy induced cytotoxicity against human HD-MB03 cells assessed as inhibition of cell growth at 10 uM incubated for 72 hrs in presence of 0.25 unit of vincristine, etoposide, cisplatin, cyclophosphamide by resazurin dye based analysis (reference value: 73.44 +/- 0.92%); assay type: functional
HD-MB03 [10] = experiment: Induction of autophagy in human HD-MB03 cells assessed as autophagic vacuole formation at 20 uM incubated for 24 hrs by bright field imaging analysis; assay type: functional, cell-based
[11] = target: T1, BAG family molecular chaperone regulator 3; experiment: Binding affinity to C-terminal His tagged human BAG3 transfected in HEK293T cells assessed as intermolecular nuclear overhauser effect mediated protein magnetization at 125 uM by waterLOGSY experiment; assay type: cell-based
Outline: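 Ligand-observed NMR in 50 mM sodium phosphate pH 7.8, 150 mM NaCl, 0.04% NaN3, 1.3% DMSO-d6, 5% D2O. Compound at 125 µM with 5 µM BAG3-His (HEK-293T expressed, purified by IMAC and SEC), each also run without protein. WaterLOGSY used 240 scans, 1.5 s mixing and water inversion at 4.7 ppm. STD used 256 scans with protein saturation at 0.4 ppm.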

HD-MB03 [12] = experiment: Cytotoxicity against human HD-MB03 cells assessed as inhibition of cell growth at 2.5 uM incubated for 72 hrs by resazurin dye based analysis relative to control; assay type: functional
Outline: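 Resazurin viability in HD-MB03 cells, 2000/well, single-agent arm of the 6x6 matrix. Inhibitor was added 24 h after seeding, in a 6-point 2-fold series, duplicates, two independent experiments. After 72 h exposure, resazurin was added at 44 µM final for 3 h at 37 °C and fluorescence read at 590 nm. Viability normalized to 1 µM bortezomib and 0.5% DMSO controls.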

[13] = Cytotoxicity against PHA stimulated human PBMC cells assessed as cell growth inhibition incubated for 72 hrs by MTT assay; assay type: toxicity, cell-based
[14] = target: T1, BAG family molecular chaperone regulator 3; experiment: Binding affinity to CM4 sensorchip immobilized C-terminal His tagged human BAG3 transfected in HEK293T cells assessed as signal saturation at 50 uM by SPR analysis
HD-MB03 [15] = experiment: Induction of cell cycle arrest in human HD-MB03 cells assessed as accumulation of cells at S phase at 10 uM incubated for 72 hrs by RNase/PI staining based cytofluorimetric analysis (reference value: 40.9%); assay type: functional
HD-MB03 [16] = experiment: Induction of apoptosis in human HD-MB03 cells assessed as membrane blebbing at 20 uM incubated for 24 hrs in presence of chloroquine by bright field imaging analysis; assay type: functional, cell-based
HD-MB03 [17] = experiment: Sensitization of chemotherapy induced cytotoxicity against human HD-MB03 cells assessed as inhibition of cell growth at 20 uM incubated for 72 hrs in presence of 0.5 unit of vincristine, etoposide, cisplatin, cyclophosphamide by resazurin dye based analysis (reference value: 83.74+/- 0.54%); assay type: functional
HD-MB03 [18] = experiment: Sensitization of chemotherapy induced cytotoxicity against human HD-MB03 cells assessed as inhibition of cell growth at 2.5 uM incubated for 72 hrs in presence of 0.12 unit of vincristine, etoposide, cisplatin, cyclophosphamide by resazurin dye based analysis (reference value: 51.43 +/- 1.17%); assay type: functional
HD-MB03 [19] = experiment: Sensitization of chemotherapy induced cytotoxicity against human HD-MB03 cells assessed as inhibition of cell growth at 5 uM incubated for 72 hrs in presence of 2 unit of vincristine, etoposide, cisplatin, cyclophosphamide by resazurin dye based analysis (reference value: 97.7 +/- 1.3%); assay type: functional
HD-MB03 [20] = experiment: Induction of apoptosis in human HD-MB03 cells assessed as cell shrinkage at 20 uM incubated for 24 hrs in presence of chloroquine by bright field imaging analysis; assay type: functional, cell-based
HD-MB03 [21] = experiment: Sensitization of chemotherapy induced cytotoxicity against human HD-MB03 cells assessed as inhibition of cell growth at 10 uM incubated for 72 hrs in presence of 0.12 unit of vincristine, etoposide, cisplatin, cyclophosphamide by resazurin dye based analysis (reference value: 51.43 +/- 1.17%); assay type: functional
HD-MB03 [22] = experiment: Sensitization of chemotherapy induced cytotoxicity against human HD-MB03 cells assessed as inhibition of cell growth at 5 uM incubated for 72 hrs in presence of 0.12 unit of vincristine, etoposide, cisplatin, cyclophosphamide by resazurin dye based analysis (reference value: 51.43 +/- 1.17%); assay type: functional

T1 sequence (O95817 whole entry): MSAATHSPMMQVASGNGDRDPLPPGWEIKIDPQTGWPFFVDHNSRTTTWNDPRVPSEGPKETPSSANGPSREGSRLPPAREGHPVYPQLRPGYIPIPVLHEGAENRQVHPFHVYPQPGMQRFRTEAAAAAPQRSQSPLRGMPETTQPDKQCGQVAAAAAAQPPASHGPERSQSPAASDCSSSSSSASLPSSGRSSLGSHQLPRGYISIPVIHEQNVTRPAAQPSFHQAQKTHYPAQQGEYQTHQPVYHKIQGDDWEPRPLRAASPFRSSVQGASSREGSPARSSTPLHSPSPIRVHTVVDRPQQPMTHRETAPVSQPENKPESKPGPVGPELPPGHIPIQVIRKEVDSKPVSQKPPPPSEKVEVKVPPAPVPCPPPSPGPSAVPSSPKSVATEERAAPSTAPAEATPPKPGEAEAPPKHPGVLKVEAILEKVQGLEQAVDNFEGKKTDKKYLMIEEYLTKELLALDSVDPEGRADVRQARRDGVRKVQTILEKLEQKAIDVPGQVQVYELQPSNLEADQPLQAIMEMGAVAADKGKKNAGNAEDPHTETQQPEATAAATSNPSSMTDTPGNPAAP

CC(C(=O)N1CCOCC1)N1C(=O)S/C(=C\c2cccc(O)c2O)C1=O (racemic)
inhibition at 5 µM (HD-MB03 [1]): 76.7% | inhibition at 1.25 µM (HD-MB03 [2]): 96.6% | inhibition at 20 µM (HD-MB03 [3]): 80.8% | Kd [4]: 45 µM | Activity (HD-MB03 [5]): Tde | inhibition at 1.25 µM (HD-MB03 [6]): 82.7% | Activity (HD-MB03 [7]): inactive | inhibition at 5 µM (HD-MB03 [8]): 92% | inhibition at 10 µM (HD-MB03 [9]): 82.2% | Activity (HD-MB03 [10]): Active | Activity [11]: Active | inhibition at 2.5 µM (HD-MB03 [12]): -8.3% | GI50 at 72 h [13]: > 100 µM | Activity [14]: Active | Activity (HD-MB03 [15]): 24.8% | Activity (HD-MB03 [16]): Active | inhibition at 20 µM (HD-MB03 [17]): 87.7% | inhibition at 2.5 µM (HD-MB03 [18]): 53.4% | inhibition at 5 µM (HD-MB03 [19]): 95.2% | Activity (HD-MB03 [20]): Active | inhibition at 10 µM (HD-MB03 [21]): 75.8% | inhibition at 5 µM (HD-MB03 [22]): 62.3%

Source: ChEMBL document CHEMBL5335790, “Design, synthesis and biological evaluation of novel 2,4-thiazolidinedione derivatives able to target the human BAG3 protein” (Eur J Med Chem, 2023)
